Assays:
[1] = target: T1, Bromodomain-containing protein 4 (Homo sapiens, UniProt O60885); assay: Binding affinity to TEV cleavage site-fused-His-tagged BRD4(BD1) (unknown origin) assessed as change in melting temperature at 10 uM by RT-PCR based thermal shift assay
Procedure, shortened: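 His-tag removed by TEV cleavage before use; protein 2 μM final, compound 10 μM final (0.1% or 0.5% DMSO), thermal shift dye 1:1000, in 10 mM HEPES pH 7.5, 500 mM NaCl. After 1 min equilibration at 25 °C, heated 25–70 °C in 0.5 °C steps (25 s each); Tm from fluorescence melt curves, run in triplicate; ΔTm reported.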

[2] = target: T1, Bromodomain-containing protein 4; assay: Inhibition of TEV cleavage site-fused-GST tagged BRD4(BD1) (unknown origin) using SGRGK(Ac)CGK(Ac)-GLGK(Ac)GGAK(Ac)RHRKVG-peptide after 3 hrs by HTRF assay
Procedure, shortened: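 GST-BRD4(BD1) purified on glutathione resin and by size exclusion; tetra-acetylated H4 peptide as ligand. Buffer 50 mM HEPES pH 7.5, 400 mM KF, 0.1% BSA, 0.5% DMSO final; 3 h at room temperature.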

[3] = target: T1, Bromodomain-containing protein 4; assay: Binding affinity to TEV cleavage site-fused-His-tagged BRD4(BD1) (unknown origin) by isothermal-titration calorimetry
Procedure, shortened: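 BRD4(BD1) with His-tag cleaved by TEV, DTT removed, dialysed into 10 mM HEPES pH 7.5, 150 mM NaCl; compounds diluted in the final dialysate. Reverse titration (protein in syringe, ligand in cell), 13 injections at 15 or 25 °C, in triplicate. Data fitted to a one-site model for KD and ΔH; ΔG and TΔS derived from these.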

CCn1cnc2c1c(=O)[nH]c(=O)n2Cc1ccc(CNS(=O)(=O)c2ccc(Oc3ccccc3)cc2)cc1
ΔTm [1]: 3.13 °C | IC50 [2]: 316 nM | Kd [3]: 360 nM

CCn1cnc2c1c(=O)[nH]c(=O)n2Cc1ccc(CNS(=O)(=O)c2ccc(OC)cc2)cc1
ΔTm [1]: 2.63 °C | IC50 [2]: 794 nM | Kd [3]: 540 nM

CCn1cnc2c1c(=O)[nH]c(=O)n2Cc1ccc(CNS(=O)(=O)c2ccc3c(c2)n(C)c(=O)n3C)cc1
ΔTm [1]: 2.13 °C | IC50 [2]: 794 nM | Kd [3]: 860 nM

CCn1cnc2c1c(=O)[nH]c(=O)n2Cc1ccc(CNS(=O)(=O)c2ccc3c(c2)CCC(=O)N3)cc1
ΔTm [1]: 3 °C | IC50 [2]: 398 nM | Kd [3]: 310 nM

CCn1cnc2c1c(=O)[nH]c(=O)n2Cc1ccc(CNS(=O)(=O)c2cccc(-c3ccccc3)c2)cc1
ΔTm [1]: 3.25 °C | IC50 [2]: 501 nM | Kd [3]: 890 nM

CCn1cnc2c1c(=O)[nH]c(=O)n2Cc1ccc(CNS(=O)(=O)c2ccc(-c3ccccc3)cc2)cc1
ΔTm [1]: 1.5 °C | IC50 [2]: 398 nM

CCn1cnc2c1c(=O)[nH]c(=O)n2Cc1ccc(CNS(=O)(=O)c2cnn(-c3ccccc3)c2)cc1
ΔTm [1]: 3.38 °C | IC50 [2]: 501 nM | Kd [3]: 410 nM

CCn1cnc2c1c(=O)[nH]c(=O)n2Cc1ccc(CNS(=O)(=O)c2ccc3oncc3c2)cc1
IC50 [2]: 2000 nM

CCn1cnc2c1c(=O)[nH]c(=O)n2Cc1ccc(CNS(=O)(=O)c2cc(-c3ccno3)ccc2C)cc1
IC50 [2]: 1260 nM

CCn1cnc2c1c(=O)[nH]c(=O)n2Cc1ccc(CN)cc1
IC50 [2]: 25100 nM

CCn1cnc2c1c(=O)[nH]c(=O)n2Cc1ccc(CNS(=O)(=O)c2ccc3c(c2)CCCC(=O)N3)cc1
ΔTm [1]: 3.88 °C | Kd [3]: 190 nM

CCn1cnc2c1c(=O)[nH]c(=O)n2Cc1ccc(CNS(=O)(=O)c2ccc(OCc3ccccc3)cc2)cc1
ΔTm [1]: 3.5 °C | IC50 [2]: 631 nM | Kd [3]: 590 nM

CCn1cnc2c1c(=O)[nH]c(=O)n2Cc1ccc(CNS(=O)(=O)CCN2CCOCC2)cc1
IC50 [2]: 5010 nM

CCn1cnc2c1c(=O)[nH]c(=O)n2Cc1ccc(CNS(=O)(=O)c2ccc(C)cc2)cc1
ΔTm [1]: 3 °C | IC50 [2]: 631 nM | Kd [3]: 770 nM

CCn1cnc2c1c(=O)[nH]c(=O)n2Cc1ccc(CNS(=O)(=O)CCc2ccccc2)cc1
IC50 [2]: 1580 nM

Reference: ChEMBL document CHEMBL4251752, “Integrated Strategy for Lead Optimization Based on Fragment Growing: The Diversity-Oriented-Target-Focused-Synthesis Approach” (J Med Chem, 2018)
